Eight compounds from ChEMBL document CHEMBL2384901, “Synthesis and biology of oligoethylene glycol linked naphthoxylosides” (Bioorg Med Chem, 2013) can be followed below.

pEC50: −log10 of the molar value.

The nature of series [1]: Induction of heparan sulphate synthesis in human CCD-1095SK cells assessed as proportion of heparan sulphate of total GAGs. It counts as functional. Also on record: concentration or dose not given beside the values. The gist of the method: (§1)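 Xyloside-primed [35S]sulfate material was pooled from Superose 6 fractions, 35–51 for HCC70 and 34–51 for CCD-1095Sk. HS was cleaved by deaminative HNO2 at pH 1.5, then the digest was re-separated by gel permeation. Radioactivity was measured by β-counting.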

Series [2] in a line: Induction of glycosaminoglycan synthesis in human CCD-1095SK cells assessed as [35S]sulfate incorporation at 100 uM after 24 hrs by bata counting analysis relative to untreated control.
Series [3] can be described thus: Cytotoxicity against human CCD-1095SK cells assessed as growth inhibition after 96 hrs by crystal violet staining assay. It counts as cell-based. The settings on record: read-out: ED50. The gist of the method: (§2)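 Cells plated at 5000/well in MEM Earle's or RPMI-1640 with 10% FBS. After 24 h, medium changed to Ham's F-12 with insulin (10 µg/mL), transferrin (25 µg/mL), 1% L-glutamine, 10 ng/mL EGF and xylosides at 5–500 µM, for 96 h. Cells fixed in 0.25% glutaraldehyde and stained with 0.1% crystal violet. Lysed in 1% Triton X-100; A595 read. ED50 reported.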

In series [4] the test system is HCC70. Nature of the series: Induction of heparan sulphate synthesis in human HCC70 cells assessed as proportion of heparan sulphate of total GAGs. It counts as functional. Also on record: concentration or dose not given beside the values. The gist of the method:
as §1

Series [5] relates to HCC70. Put plainly: Induction of glycosaminoglycan synthesis in human HCC70 cells assessed as [35S]sulfate incorporation at 100 uM after 24 hrs by bata counting analysis relative to untreated control.
Series [6] relates to HCC70. Nature of the series: Cytotoxicity against human HCC70 cells assessed as growth inhibition after 96 hrs by crystal violet staining assay. It counts as functional. The settings on record: HCC70, 96 h, read-out: ED50 (the source's name). The gist of the method: as §2

Consider `Oc1ccc2cc(CO[C@@H]3OC[C@@H](O)[C@H](O)[C@H]3O)ccc2c1`, for which the Activity in series [1] was determined as 7%; in series [4], 14%. In addition, the entries for the “fold change (FC)” value in series [2] and in series [5] were 98 and 42, respectively. Besides, in series [3], the GI50 at 96 h worked out at 223 µM. Also, the pEC50 in series [6] is 3.55.

Turning to `O[C@@H]1[C@@H](O)[C@H](OCc2ccc3ccccc3c2)OC[C@H]1O`, the Activity in series [1] is 7%; in series [4] it was 14%. Further, the “fold change (FC)” value in series [2] was determined as 55; in series [5] it was 31. Besides, the GI50 at 96 h in series [3] was 298 µM. Further, the pEC50 in series [6] is 3.57.

In the case of `O[C@@H]1[C@@H](O)[C@H](OCCOCCOCCOc2ccc3ccccc3c2)OC[C@H]1O`, the Activity in series [1] is given as 20%; in series [4], 15%. The results for the “fold change (FC)” value in series [2] and in series [5] were 74 and 21, respectively. Further, in series [3], the GI50 at 96 h turned out to be 70 µM. For the same compound, the pEC50 in series [6] was 4.06.

As to `O[C@@H]1[C@@H](O)[C@H](OCCOc2ccc3ccccc3c2)OC[C@H]1O`, the Activity in series [1] is 3%; in series [4], 9%. Further, the results for the “fold change (FC)” value in series [2] and in series [5] were 79 and 26, respectively. Also, the GI50 at 96 h in series [3] was 140 µM. Also, in series [6], the pEC50 was 3.66.

In the case of `O[C@@H]1[C@@H](O)[C@H](Oc2ccc3ccccc3c2)OC[C@H]1O`, the Activity in series [1] amounted to 3%; in series [4], 9%. For the same compound, the “fold change (FC)” value is recorded as 24 in series [2] and 16 in series [5]. In series [3], the GI50 at 96 h came out at 152 µM. In addition, in series [6], the pEC50 was 3.61.

In the case of `Oc1ccc2cc(O[C@@H]3OC[C@@H](O)[C@H](O)[C@H]3O)ccc2c1`, the Activity in series [1] amounted to 6%; in series [4], 28%. Also, the “fold change (FC)” value worked out at 74 in series [2] and 37 in series [5]. Moreover, the GI50 at 96 h in series [3] is 258 µM. Also, the pEC50 in series [6] was 5.15.

Turning to `Oc1ccc2cc(OCCO[C@@H]3OC[C@@H](O)[C@H](O)[C@H]3O)ccc2c1`, the Activity in series [1] is on record as 26%; in series [4], 34%. Moreover, the figures for the “fold change (FC)” value in series [2] and in series [5] were 90 and 29, respectively. For the same compound, in series [3], the GI50 at 96 h turned out to be 280 µM. Besides, in series [6], the pEC50 is 3.75.

With `O[C@@H]1[C@@H](O)[C@H](OCCOCCOc2ccc3ccccc3c2)OC[C@H]1O`, the Activity in series [1] came out at 2%; in series [4], 5%. Moreover, the “fold change (FC)” value in series [2] was determined as 80; in series [5], 29. Also, the GI50 at 96 h in series [3] turned out to be 150 µM. Besides, the pEC50 in series [6] was 3.89.
